Measured values published in ChEMBL document CHEMBL5356951, “Semisynthetic polymyxins with potent antibacterial activity and reduced kidney cell toxicity” (RSC Med Chem, 2023).
Values after ≈ are worked out from the molar mass of the structure shown.

Assays:
Type in all cases: functional
Escherichia coli [1] = test: Antibacterial activity against Escherichia coli ATCC 25922 assessed as bacterial growth inhibition by broth microdilution assay
Procedure, shortened: (§1)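 Broth microdilution. Bacteria from glycerol stocks were grown overnight on blood agar at 37 °C, then colonies were suspended in TSB and grown to OD600 0.5. Compounds were dissolved in DMSO at 6.4 mg mL−1 (stock) and serially diluted in CAMHB (Mg2+ 12.5, Ca2+ 20 μg mL−1) in polypropylene plates. Inoculum was 10^6 CFU mL−1 final, incubated at 37 °C. MIC = lowest concentration without visible growth; values consistent across at least triplicate experiments.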

Escherichia coli [2] = test: Antibacterial activity against Escherichia coli 1313 assessed as bacterial growth inhibition by broth microdilution assay; procedure, shortened: as §1
Escherichia coli [3] = test: Antibacterial activity against multidrug-resistant Escherichia coli NCTC 13846 assessed as bacterial growth inhibition by broth microdilution assay
Procedure, shortened: (§2)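 Broth microdilution MIC. Strains grown overnight on blood agar at 37 °C, colonies suspended in TSB and grown to OD600 0.5. Compounds dissolved in DMSO (6.4 mg mL−1 stock), diluted serially in CAMHB (12.5 μg mL−1 Mg2+, 20 μg mL−1 Ca2+) on polypropylene plates. Final inoculum 10^6 CFU mL−1, 37 °C under gas-permeable membrane. MIC is the lowest concentration with no visible growth, consistent across at least triplicate experiments.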

Klebsiella pneumoniae [4] = test: Antibacterial activity against Klebsiella pneumoniae ATCC 13883 assessed as bacterial growth inhibition by broth microdilution assay; procedure, shortened: as §1
Klebsiella pneumoniae [5] = test: Antibacterial activity against Klebsiella pneumoniae JS-123 assessed as bacterial growth inhibition by broth microdilution assay; procedure, shortened: as §1
Klebsiella pneumoniae [6] = test: Antibacterial activity against Klebsiella pneumoniae NCTC 13443 assessed as bacterial growth inhibition by broth microdilution assay; procedure, shortened: as §1
Acinetobacter baumannii [7] = test: Antibacterial activity against Acinetobacter baumannii ATCC 19606 assessed as bacterial growth inhibition by broth microdilution assay; procedure, shortened: as §2
Acinetobacter baumannii [8] = test: Antibacterial activity against Acinetobacter baumannii ATCC 17978 assessed as bacterial growth inhibition by broth microdilution assay; procedure, shortened: as §2
Acinetobacter baumannii [9] = test: Antibacterial activity against multidrug-resistant Acinetobacter baumannii assessed as bacterial growth inhibition by broth microdilution assay; procedure, shortened: as §2
Acinetobacter baumannii [10] = test: Antibacterial activity against Acinetobacter baumannii 2018-006 assessed as bacterial growth inhibition by broth microdilution assay; procedure, shortened: as §2
Pseudomonas aeruginosa [11] = test: Antibacterial activity against Pseudomonas aeruginosa ATCC 27853 assessed as bacterial growth inhibition by broth microdilution assay; procedure, shortened: as §1
Pseudomonas aeruginosa [12] = test: Antibacterial activity against Pseudomonas aeruginosa NRZ 08418 assessed as bacterial growth inhibition by broth microdilution assay; procedure, shortened: as §1
Pseudomonas aeruginosa [13] = test: Antibacterial activity against Pseudomonas aeruginosa NRZ 03961 assessed as bacterial growth inhibition by broth microdilution assay; procedure, shortened: as §1

Structure (SMILES)	MIC (Escherichia coli [1])	MIC (Escherichia coli [2])	MIC (Escherichia coli [3])	MIC (Klebsiella pneumoniae [4])	MIC (Klebsiella pneumoniae [5])	MIC (Klebsiella pneumoniae [6])	MIC (Acinetobacter baumannii [7])	MIC (Acinetobacter baumannii [8])	MIC (Acinetobacter baumannii [9])	MIC (Acinetobacter baumannii [10])	MIC (Pseudomonas aeruginosa [11])	MIC (Pseudomonas aeruginosa [12])	MIC (Pseudomonas aeruginosa [13])
CC(C)C[C@@H]1NC(=O)[C@@H](Cc2ccccc2)NC(=O)[C@H](CCN)NC(=O)[C@@H](NC(=O)[C@@H](CN)NC(=O)[C@@H](NC(=O)[C@H](N)CSSCc2cccc(Cl)c2)[C@@H](C)O)CCNC(=O)[C@H]([C@@H](C)O)NC(=O)[C@H](CCN)NC(=O)[C@H](CCN)NC1=O	2 µg/mL (≈ 1.65 µM)	0.5 µg/mL (≈ 0.414 µM)	16 µg/mL (≈ 13.2 µM)	0.5 µg/mL (≈ 0.414 µM)	2 µg/mL (≈ 1.65 µM)	8 µg/mL (≈ 6.62 µM)	0.5 µg/mL (≈ 0.414 µM)	0.5 µg/mL (≈ 0.414 µM)	0.5 µg/mL (≈ 0.414 µM)	0.5 µg/mL (≈ 0.414 µM)	1 µg/mL (≈ 0.827 µM)	0.5 µg/mL (≈ 0.414 µM)	2 µg/mL (≈ 1.65 µM)
CC(C)CCSSC[C@@H](N)C(=O)N[C@H](C(=O)N[C@H](CN)C(=O)N[C@H]1CCNC(=O)[C@H]([C@@H](C)O)NC(=O)[C@H](CCN)NC(=O)[C@H](CCN)NC(=O)[C@H](CC(C)C)NC(=O)[C@@H](Cc2ccccc2)NC(=O)[C@H](CCN)NC1=O)[C@@H](C)O	2 µg/mL (≈ 1.73 µM)	0.5 µg/mL (≈ 0.433 µM)	8 µg/mL (≈ 6.93 µM)	0.5 µg/mL (≈ 0.433 µM)	0.5 µg/mL (≈ 0.433 µM)	0.5 µg/mL (≈ 0.433 µM)	0.25 µg/mL (≈ 0.217 µM)	0.25 µg/mL (≈ 0.217 µM)	0.25 µg/mL (≈ 0.217 µM)	0.25 µg/mL (≈ 0.217 µM)	1 µg/mL (≈ 0.866 µM)	4 µg/mL (≈ 3.46 µM)	2 µg/mL (≈ 1.73 µM)
CC(C)C[C@@H]1NC(=O)[C@@H](Cc2ccccc2)NC(=O)[C@H](CCN)NC(=O)[C@@H](NC(=O)[C@H](CN)NC(=O)[C@@H](NC(=O)[C@H](N)CSSCc2cccc(Cl)c2)[C@@H](C)O)CCNC(=O)[C@H]([C@@H](C)O)NC(=O)[C@H](CCN)NC(=O)[C@H](CCN)NC1=O	2 µg/mL (≈ 1.65 µM)	≤ 0.125 µg/mL	2 µg/mL (≈ 1.65 µM)	0.5 µg/mL (≈ 0.414 µM)	0.5 µg/mL (≈ 0.414 µM)	2 µg/mL (≈ 1.65 µM)	0.5 µg/mL (≈ 0.414 µM)	≤ 0.25 µg/mL	8 µg/mL (≈ 6.62 µM)	2 µg/mL (≈ 1.65 µM)	4 µg/mL (≈ 3.31 µM)	2 µg/mL (≈ 1.65 µM)	2 µg/mL (≈ 1.65 µM)
CC(C)CCSSC[C@@H](N)C(=O)N[C@H](C(=O)N[C@H](CO)C(=O)N[C@H]1CCNC(=O)[C@H]([C@@H](C)O)NC(=O)[C@H](CCN)NC(=O)[C@H](CCN)NC(=O)[C@H](CC(C)C)NC(=O)[C@@H](Cc2ccccc2)NC(=O)[C@H](CCN)NC1=O)[C@@H](C)O	2 µg/mL (≈ 1.73 µM)	0.5 µg/mL (≈ 0.433 µM)	16 µg/mL (≈ 13.8 µM)	0.5 µg/mL (≈ 0.433 µM)	0.5 µg/mL (≈ 0.433 µM)	1 µg/mL (≈ 0.865 µM)	0.25 µg/mL (≈ 0.216 µM)	0.25 µg/mL (≈ 0.216 µM)	0.5 µg/mL (≈ 0.433 µM)	0.5 µg/mL (≈ 0.433 µM)	4 µg/mL (≈ 3.46 µM)	8 µg/mL (≈ 6.92 µM)	8 µg/mL (≈ 6.92 µM)
CC(C)C[C@@H]1NC(=O)[C@@H](Cc2ccccc2)NC(=O)[C@H](CCN)NC(=O)[C@@H](NC(=O)CNC(=O)[C@@H](NC(=O)[C@H](N)CSSCCC2CCCCC2)[C@@H](C)O)CCNC(=O)[C@H]([C@@H](C)O)NC(=O)[C@H](CCN)NC(=O)[C@H](CCN)NC1=O	2 µg/mL (≈ 1.72 µM)	0.5 µg/mL (≈ 0.429 µM)	8 µg/mL (≈ 6.86 µM)	1 µg/mL (≈ 0.858 µM)	0.5 µg/mL (≈ 0.429 µM)	1 µg/mL (≈ 0.858 µM)	0.5 µg/mL (≈ 0.429 µM)	0.5 µg/mL (≈ 0.429 µM)	1 µg/mL (≈ 0.858 µM)	0.5 µg/mL (≈ 0.429 µM)	2 µg/mL (≈ 1.72 µM)	2 µg/mL (≈ 1.72 µM)	4 µg/mL (≈ 3.43 µM)
CC(C)C[C@@H]1NC(=O)[C@@H](Cc2ccccc2)NC(=O)[C@H](CCN)NC(=O)[C@@H](NC(=O)[C@@H](CN)NC(=O)[C@@H](NC(=O)[C@H](N)CSSCCC2CCCCC2)[C@@H](C)O)CCNC(=O)[C@H]([C@@H](C)O)NC(=O)[C@H](CCN)NC(=O)[C@H](CCN)NC1=O	2 µg/mL (≈ 1.67 µM)	0.5 µg/mL (≈ 0.419 µM)	4 µg/mL (≈ 3.35 µM)	1 µg/mL (≈ 0.837 µM)	1 µg/mL (≈ 0.837 µM)	1 µg/mL (≈ 0.837 µM)	0.5 µg/mL (≈ 0.419 µM)	1 µg/mL (≈ 0.837 µM)	1 µg/mL (≈ 0.837 µM)	0.5 µg/mL (≈ 0.419 µM)	2 µg/mL (≈ 1.67 µM)	2 µg/mL (≈ 1.67 µM)	2 µg/mL (≈ 1.67 µM)
CC(C)C[C@@H]1NC(=O)[C@@H](Cc2ccccc2)NC(=O)[C@H](CCN)NC(=O)[C@@H](NC(=O)[C@@H](CCN)NC(=O)[C@@H](NC(=O)[C@H](N)CSSCc2cccc(Cl)c2)[C@@H](C)O)CCNC(=O)[C@H]([C@@H](C)O)NC(=O)[C@H](CCN)NC(=O)[C@H](CCN)NC1=O	2 µg/mL (≈ 1.64 µM)	0.5 µg/mL (≈ 0.409 µM)	4 µg/mL (≈ 3.27 µM)	1 µg/mL (≈ 0.818 µM)	0.5 µg/mL (≈ 0.409 µM)	0.5 µg/mL (≈ 0.409 µM)	0.5 µg/mL (≈ 0.409 µM)	1 µg/mL (≈ 0.818 µM)	1 µg/mL (≈ 0.818 µM)	0.5 µg/mL (≈ 0.409 µM)	2 µg/mL (≈ 1.64 µM)	2 µg/mL (≈ 1.64 µM)	2 µg/mL (≈ 1.64 µM)
